ChEMBL document CHEMBL1138990, “Diadenosine and diuridine poly(borano)phosphate analogues: synthesis, chemical and enzymatic stability, and activity at P2Y1 and P2Y2 receptors” (J Med Chem, 2006)

Columns and labels:
Type in all cases: functional, cell-based
P2Y purinoceptor 1 [1] = molecular target: P2Y purinoceptor 1 (Rattus norvegicus, UniProt P49651); experiment: Activity against rat P2Y1-GFP transfected in HEK293 cells by intracellular calcium increase
How it was run: (§1)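 HEK 293 cells stably expressing rat P2Y1-GFP or P2Y2-GFP (C-terminal GFP), transfected with DOTAP and selected with 1 mg/mL G418. Grown in DMEM/Ham's F12 with 10% FCS on PLL coverslips and measured after 3 days. Loaded with 2 µM Fura-2/AM for 30 min, then superfused with NaHBS at 37 °C with agonist for 1 min. Single-cell 340/380 nm ratio; mean ± SD, ≥50 cells.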

P2Y purinoceptor 2 = P2Y purinoceptor 2 (Rattus norvegicus, UniProt P41232); experiment: Activity against rat P2Y2-GFP transfected in HEK293 cells by intracellular calcium increase; how it was run: as §1
Sequence of P2Y purinoceptor 2 (P41232 whole entry): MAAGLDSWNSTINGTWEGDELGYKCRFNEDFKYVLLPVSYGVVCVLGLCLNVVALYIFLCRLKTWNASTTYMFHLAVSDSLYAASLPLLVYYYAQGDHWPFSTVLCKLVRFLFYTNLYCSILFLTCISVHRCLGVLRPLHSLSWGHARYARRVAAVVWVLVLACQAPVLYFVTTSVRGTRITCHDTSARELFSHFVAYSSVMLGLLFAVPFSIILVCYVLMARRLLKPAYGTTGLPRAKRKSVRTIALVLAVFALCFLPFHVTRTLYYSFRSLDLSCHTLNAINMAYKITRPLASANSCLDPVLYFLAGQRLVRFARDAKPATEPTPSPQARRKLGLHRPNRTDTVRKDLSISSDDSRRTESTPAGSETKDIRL

P2Y purinoceptor 1 [2] = molecular target: P2Y purinoceptor 1 (Homo sapiens, UniProt P47900); experiment: Activity against human P2Y1-GFP expressed in 1321N1 cells by intracellular calcium increase
Sequence of P2Y purinoceptor 1 (Homo sapiens, UniProt P47900) (P47900 whole entry, the tested form may be a part): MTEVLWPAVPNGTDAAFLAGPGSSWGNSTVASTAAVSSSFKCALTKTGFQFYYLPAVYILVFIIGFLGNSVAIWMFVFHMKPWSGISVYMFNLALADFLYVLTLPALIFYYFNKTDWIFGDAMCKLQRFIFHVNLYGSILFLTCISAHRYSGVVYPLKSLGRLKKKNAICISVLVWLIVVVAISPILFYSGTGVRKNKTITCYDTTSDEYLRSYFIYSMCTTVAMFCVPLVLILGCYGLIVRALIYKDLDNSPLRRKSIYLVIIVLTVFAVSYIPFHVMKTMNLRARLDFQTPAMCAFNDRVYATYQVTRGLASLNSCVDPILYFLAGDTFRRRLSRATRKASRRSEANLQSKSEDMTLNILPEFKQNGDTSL
How it was run: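 hP2Y1-GFP (C-terminal tag) stably transfected into 1321N1 cells, which lack endogenous P2Y receptors; selected with 1 mg/mL G418. Cells grown in DMEM with 5% FCS under 10% CO2 at 37 °C on PLL-coated coverslips. Loaded with 2 µM Fura-2/AM for 30 min in NaHBS pH 7.4, then superfused at 37 °C with agonist for 1 min. Read-out is single-cell 340/380 nm fluorescence ratio; mean ± SD from ≥50 cells.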

Sequence of P2Y purinoceptor 1 (Rattus norvegicus, UniProt P49651) (P49651 whole entry, the tested form may be a part): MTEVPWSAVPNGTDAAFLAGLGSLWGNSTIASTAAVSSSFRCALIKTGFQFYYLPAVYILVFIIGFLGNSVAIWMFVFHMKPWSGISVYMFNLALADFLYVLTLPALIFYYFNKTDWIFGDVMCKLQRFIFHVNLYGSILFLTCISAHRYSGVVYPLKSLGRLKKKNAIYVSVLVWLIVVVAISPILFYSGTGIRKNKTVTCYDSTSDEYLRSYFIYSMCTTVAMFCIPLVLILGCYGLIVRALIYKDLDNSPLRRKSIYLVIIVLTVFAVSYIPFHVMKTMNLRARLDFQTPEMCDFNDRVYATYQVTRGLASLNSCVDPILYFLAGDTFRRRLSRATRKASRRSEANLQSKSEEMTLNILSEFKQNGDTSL

| SMILES | EC50 (P2Y purinoceptor 1 [1]) | further results |
| --- | --- | --- |
| BP(=O)(OP(=O)(O)OC[C@H]1O[C@@H](n2cnc3c(N)ncnc32)[C@H](O)[C@@H]1O)OP(=O)(O)OC[C@H]1O[C@@H](n2cnc3c(N)ncnc32)[C@H](O)[C@@H]1O.CCCCN(CCCC)CCCC.CCCCN(CCCC)CCCC.CCCCN(CCCC)CCCC | 900 nM |  |
| BP(=O)(OP(=O)(O)OC[C@H]1O[C@@H](n2ccc(=O)[nH]c2=O)[C@H](O)[C@@H]1O)OP(=O)(O)OC[C@H]1O[C@@H](n2ccc(=O)[nH]c2=O)[C@H](O)[C@@H]1O.CCCCN(CCCC)CCCC.CCCCN(CCCC)CCCC.CCCCN(CCCC)CCCC |  | EC50 (P2Y purinoceptor 2; hek293): Not Active; EC50 (P2Y purinoceptor 1 [2]): 800 nM |
| BP(=O)(OP(=O)(O)OP(=O)(O)OC[C@H]1O[C@@H](n2cnc3c(N)ncnc32)[C@H](O)[C@@H]1O)OP(=O)(O)OP(=O)(O)OC[C@H]1O[C@@H](n2cnc3c(N)ncnc32)[C@H](O)[C@@H]1O.CCCCN(CCCC)CCCC.CCCCN(CCCC)CCCC.CCCCN(CCCC)CCCC.CCCCN(CCCC)CCCC.CCCCN(CCCC)CCCC | 63 nM |  |
| BP(=O)(OP(=O)(O)OP(=O)(O)OC[C@H]1O[C@@H](n2ccc(=O)[nH]c2=O)[C@H](O)[C@@H]1O)OP(=O)(O)OP(=O)(O)OC[C@H]1O[C@@H](n2ccc(=O)[nH]c2=O)[C@H](O)[C@@H]1O.CCCCN(CCCC)CCCC.CCCCN(CCCC)CCCC.CCCCN(CCCC)CCCC.CCCCN(CCCC)CCCC.CCCCN(CCCC)CCCC |  | EC50 (P2Y purinoceptor 2; read-out: EC50): > 7000 nM; EC50 (P2Y purinoceptor 1 [2]): 800 nM |
| Nc1ncnc2c1ncn2[C@@H]1O[C@H](COP(=O)(O)OP(=O)(O)OP(=O)(O)OC[C@H]2O[C@@H](n3cnc4c(N)ncnc43)[C@H](O)[C@@H]2O)[C@@H](O)[C@H]1O | 60 nM |  |
| CSc1nc(N)c2ncn([C@@H]3O[C@H](COP(=O)(O)OP(=O)(O)O)[C@@H](O)[C@H]3O)c2n1 | 100 nM |  |
| Nc1ncnc2c1ncn2[C@@H]1O[C@H](COP(=O)(O)OP(=O)(O)OP(=O)(O)OP(=O)(O)OP(=O)(O)OC[C@H]2O[C@@H](n3cnc4c(N)ncnc43)[C@H](O)[C@@H]2O)[C@@H](O)[C@H]1O | ≥ 5000 nM |  |
| O=c1ccn([C@@H]2O[C@H](COP(=O)(O)OP(=O)(O)OP(=O)(O)O)[C@@H](O)[C@H]2O)c(=O)[nH]1 [URIDINE TRIPHOSPHATE] |  | EC50 (P2Y purinoceptor 2; read-out: EC50): 130 nM |
